Test results as given in ChEMBL document CHEMBL1144664, “Design, synthesis, and SAR of new pyrrole-oxindole progesterone receptor modulators leading to 5-(7-fluoro-3,3-dimethyl-2-oxo-2,3-dihydro-1H-indol-5-yl)-1-methyl-1H-pyrrole-2-carbonitrile (WAY-255348)” (J Med Chem, 2008).
The source made the active and inactive calls. The calls are words filed in the database; no cut-off is given here.

Key:
[1] = Cmax in cynomolgus monkey at 5 mg/kg, po; format: ADME, organism-based, Macaca fascicularis; set-up: dose 5 mg/kg, route oral; settings: in vivo
[2] = target: T1, Estrogen receptor (Homo sapiens) (UniProt P03372); assay: Antagonist activity at human ER ligand binding domain expressed in african green monkey COS7 cells in presence of 17-beta-estradiol by Gal4 hybrid assay; format: cell-based; settings: COS-7
T1 sequence (whole entry): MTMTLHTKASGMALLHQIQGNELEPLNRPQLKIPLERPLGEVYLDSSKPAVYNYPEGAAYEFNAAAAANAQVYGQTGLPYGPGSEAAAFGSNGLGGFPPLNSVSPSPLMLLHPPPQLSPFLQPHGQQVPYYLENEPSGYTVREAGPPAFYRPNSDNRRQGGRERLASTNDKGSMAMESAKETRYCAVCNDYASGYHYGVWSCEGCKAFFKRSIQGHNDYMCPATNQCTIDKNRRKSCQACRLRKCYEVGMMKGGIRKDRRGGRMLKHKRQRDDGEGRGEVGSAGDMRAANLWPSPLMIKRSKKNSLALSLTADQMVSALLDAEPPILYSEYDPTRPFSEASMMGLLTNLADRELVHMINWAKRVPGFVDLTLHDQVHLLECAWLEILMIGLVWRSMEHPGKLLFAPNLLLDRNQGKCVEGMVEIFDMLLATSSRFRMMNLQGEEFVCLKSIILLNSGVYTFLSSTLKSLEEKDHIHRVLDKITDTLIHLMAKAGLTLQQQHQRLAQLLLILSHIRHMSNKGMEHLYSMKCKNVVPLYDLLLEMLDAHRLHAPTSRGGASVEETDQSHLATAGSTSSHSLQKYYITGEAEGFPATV
Procedure, shortened: (§1)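 Gal4-steroid receptor LBD fusion plasmid plus GAL4_UAS (5 copies, E1b TATA)-luciferase reporter, 50 ng/well each, transfected 16 h into COS-7 cells grown in phenol red-free DMEM with 10% charcoal/dextran-treated FBS. Compound treatment 20 h, then luciferase read-out. Antagonist mode uses 3 nM aldosterone (hMR) or 5 nM 17β-estradiol (hER). Values are the average of at least duplicate determinations.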

[3] = AUC (0 to infinity) in Sprague-Dawley rat at 1 mg/kg, iv; format: ADME, organism-based; set-up: time infinity, dose 1 mg/kg, route intravenous; settings: plasma
[4] = Plasma clearance in cynomolgus monkey at 1 mg/kg, iv; format: ADME, organism-based, Macaca fascicularis; set-up: dose 1 mg/kg, route intravenous
[5] = target: T2, Mineralocorticoid receptor (Homo sapiens) (UniProt P08235); assay: Agonist activity at human MR ligand binding domain receptor expressed in african green monkey COS7 cells by Gal4 hybrid assay; format: cell-based; settings: COS-7; procedure, shortened: as §1
T2 sequence (whole entry): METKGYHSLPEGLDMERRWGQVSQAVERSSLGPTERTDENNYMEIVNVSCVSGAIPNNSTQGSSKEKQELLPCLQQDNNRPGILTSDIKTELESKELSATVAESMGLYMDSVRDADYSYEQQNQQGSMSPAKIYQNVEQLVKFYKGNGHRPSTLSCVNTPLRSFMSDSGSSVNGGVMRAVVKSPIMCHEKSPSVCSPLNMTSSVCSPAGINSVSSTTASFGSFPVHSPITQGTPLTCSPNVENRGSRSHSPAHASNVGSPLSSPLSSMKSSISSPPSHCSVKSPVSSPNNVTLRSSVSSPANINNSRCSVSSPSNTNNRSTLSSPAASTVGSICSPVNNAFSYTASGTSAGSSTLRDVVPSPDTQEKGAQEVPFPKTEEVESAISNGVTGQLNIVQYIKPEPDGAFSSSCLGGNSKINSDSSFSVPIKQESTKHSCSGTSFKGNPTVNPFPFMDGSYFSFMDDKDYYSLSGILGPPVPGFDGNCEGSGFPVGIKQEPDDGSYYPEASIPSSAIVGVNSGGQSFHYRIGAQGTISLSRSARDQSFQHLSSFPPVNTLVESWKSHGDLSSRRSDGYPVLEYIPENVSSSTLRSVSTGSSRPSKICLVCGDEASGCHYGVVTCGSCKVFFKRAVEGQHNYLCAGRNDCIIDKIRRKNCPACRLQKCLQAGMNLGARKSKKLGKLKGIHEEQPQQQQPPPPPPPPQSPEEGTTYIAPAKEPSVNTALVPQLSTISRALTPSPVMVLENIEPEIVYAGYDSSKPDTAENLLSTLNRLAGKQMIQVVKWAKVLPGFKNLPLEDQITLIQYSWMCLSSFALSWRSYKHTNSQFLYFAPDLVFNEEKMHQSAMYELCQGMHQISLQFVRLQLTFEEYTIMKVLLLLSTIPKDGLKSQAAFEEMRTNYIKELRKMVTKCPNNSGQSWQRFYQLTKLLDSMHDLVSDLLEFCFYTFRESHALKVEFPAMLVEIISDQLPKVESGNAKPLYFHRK

[6] = Cmax in Sprague-Dawley rat at 5 mg/kg, po; format: ADME, organism-based; set-up: dose 5 mg/kg, route oral; settings: in vivo
Procedure, shortened: (§2)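 Female Sprague–Dawley rats dosed as 1-in-4 cassette or discrete studies. iv in DMSO/PEG200 20:80; po in aqueous 2% Tween 80/0.5% methyl cellulose. Parameters reported: C0, Cmax, t1/2, plasma clearance, Vss, AUC0-inf and %F.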

[7] = Drug level in cynomolgus monkey at 1 mg/kg, iv; format: ADME, organism-based, Macaca fascicularis; set-up: dose 1 mg/kg, route intravenous; settings: in vivo
Rhesus monkey [8] = assay: Effect on basalis KI67 assessed as number of KI67 labeled cells of rhesus monkey; format: functional, Macaca mulatta
Procedure, shortened: (§3)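 Adult female rhesus macaques (n=3) with regular cycles dosed 10 mg/(kg·day) po in 2% Tween 80/0.5% methylcellulose with cherry flavoring for 28 days from cycle day 2. Serum estradiol and progesterone measured every 3 days. Necropsy on day 28. Uterine weights are of half the uterus; KI-67 and mitotic indices counted per 1000 cells. Values given as mean ± SE.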

[9] = AUC (0 to infinity) at steady state in cynomolgus monkey at 1 mg/kg, iv; format: ADME, organism-based, Macaca fascicularis; set-up: time infinity, dose 1 mg/kg, route intravenous; settings: plasma
[10] = Stability in human liver microsome assessed as half life; format: ADME; settings: liver microsomes
Procedure, shortened: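 Female rat, cynomolgus monkey and human liver microsome stability; half-life (min) reported.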

[11] = Drug level in cynomolgus monkey at […], iv; format: ADME, organism-based, Macaca fascicularis; set-up: dose 0.25 mg/kg, route intravenous; settings: in vivo
[12] = Volume of distribution at steady state in Sprague-Dawley rat at 0.5 mg/kg, iv; format: ADME, organism-based; set-up: dose 0.5 mg/kg, route intravenous; settings: in vivo, read-out: Vdss; procedure, shortened: as §2
[13] = Volume of distribution at steady state in Sprague-Dawley rat at 1 mg/kg, iv; format: ADME, organism-based; set-up: dose 1 mg/kg, route intravenous; settings: in vivo, read-out: Vdss; procedure, shortened: as §2
Rattus norvegicus = species: Rattus norvegicus; assay: Antagonist activity in rat uterus assessed as progesterone-induced decidualization response in stromal cells; format: functional
Procedure, shortened: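 Female rat decidualization model: compound given orally in 0.5% methyl cellulose/2% Tween 80 to antagonize the progesterone-induced decidual response of uterine stromal cells. ED50 reported.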

Rhesus monkey [14] = assay: Effect on cell proliferation in rhesus monkey assessed basalis mitotic index; format: functional, Macaca mulatta; procedure, shortened: as §3
[15] = target: T1, Estrogen receptor (Homo sapiens); assay: Agonist activity at human ER ligand binding domain expressed in african green monkey COS7 cells by Gal4 hybrid assay; format: cell-based; settings: COS-7; procedure, shortened: as §1
Cynomolgus monkey = assay: Inhibition of ovulation in cynomolgus monkey assessed as luteal phase progesterone surge at 3 mg/kg; format: functional; settings: Macaca fascicularis
Procedure, shortened: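 Normally cycling cynomolgus monkeys dosed orally, daily at 1, 3 or 10 mg/kg (n=4–6) or vehicle (n=2), in 2% Tween 80/0.5% methylcellulose for 30 days from cycle day 2. Serum sampled three times weekly; progesterone measured by radioimmunoassay to detect a luteal-phase rise as the sign of ovulation.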

[16] = Half life in Sprague-Dawley rat at 0.5 mg/kg, iv; format: ADME, organism-based; set-up: dose 0.5 mg/kg, route intravenous; settings: in vivo; procedure, shortened: as §2

Cn1c(C#N)ccc1-c1cc(F)c2c(c1)C(C)(C)C(=O)N2
Cmax [1]: 179 ng/mL
Activity [2]: inactive
AUC(0-inf) [3]: 4650 ng·h/mL
clearance [4]: 7 mL/min/kg
Activity [5]: inactive
Cmax [6]: 414 ng/mL
C0 [7]: 856 ng/mL
Activity (Rhesus monkey [8]): 0
AUC(0-inf) [9]: 2360 ng·h/mL
half-life [10]: > 0.5 h
C0 [11]: 178 ng/mL
Vd [12]: 2.9 L/kg
Vd [13]: 2.4 L/kg
ED50 (Rattus norvegicus): 0.3 mg/kg
Activity (Rhesus monkey [14]): 0
Activity [15]: inactive
ED50 (Cynomolgus monkey): 1.6 mg/kg
half-life [16]: 9.5 h
